Source: PubChem BioAssay
Compounds with a hit are over-represented: about 3.8% of the library has one in this group of screens.
FGF22 binding: FGF22 (human) thermal shift binding; Q9HCT0; recombinant FGF22 thermal shift, SYPRO orange fluorescence; percent of sucrose octasulfate shift, DMSO zero; activity (Tm shift, normalised), % at 9.99 µM; 340,000 compounds, 1.5% hits;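 active means mean Tm shift, scaled 0 neutral to 100 positive control, at about 1.3% or above, every replicate too, limit read from the data; inconclusive means no clear call, values can overlap the other calls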
Target sequence (Q9HCT0 whole entry, looked up): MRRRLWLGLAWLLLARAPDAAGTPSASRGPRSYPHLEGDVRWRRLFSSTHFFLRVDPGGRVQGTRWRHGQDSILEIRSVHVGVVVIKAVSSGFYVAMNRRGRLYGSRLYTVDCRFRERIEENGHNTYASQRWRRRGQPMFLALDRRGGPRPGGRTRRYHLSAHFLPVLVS
ARNT TACC3 PPI: disruptors of human ARNT/TACC3 interaction; 390,000 compounds, 0.66% hits; AlphaScreen His-ARNT PAS-B/GST-TACC3 binding, luminescence; TACC3 fragment carries E629A point mutation; AID 623870; Q9Y6A5; inhibition, % at 9.99 µM;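 active means mean inhibition of replicates at least 50% and at least half of replicates each reaching 50%; inconclusive means half or more replicates reach 50% but mean below 50%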
FN deposit inh: fibronectin deposition inhibition; AH1F fibroblasts, Alexa488-fibronectin deposition fluorescence, overnight; inhibition, % at 12.6 µM; 350,000 compounds, 0.086% hits; AID 743247;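 active means mean inhibition across replicates of 30% or more, regardless of how many single replicates reach that level; inconclusive means mean under 30% yet at least half of replicates reach 30%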
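Material: AH1F fibroblast monolayer depositing Alexa488-labelled fibronectin into matrix | Input: 10000 AH1F cells/well | Medium: DMEM plus 2% serum, read in PBS | Reagent: Alexa488-fibronectin, 24 nM final in well | Compound dosing: One dose per compound, pinned | Schedule: 1 h adhesion, overnight exposure | Measured by: Fluorescence at 485 nm excitation, 525 nm emission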
Xi reactivation: activators of X-chromosome reactivation in mouse fibroblasts; XiGFP mouse fibroblasts, % GFP-positive cells imaging, 3 d; cells co-treated with 5-aza-dC sensitizer; scaled so ellipticine positive control = 100%; activation, % at 7.58 µM; 360,000 compounds, 0.055% hits;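 active means mean normalized replicate activation at least 10% and every replicate at or above 10%; inconclusive means only one of the two criteria met; inactive means mean below 10% and not all replicates reach 10%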
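System: SV40-immortalized XiGFP fibroblast cells, line 68-5-11 / Incubation: 3-day compound exposure, then 15 min fixation at room temperature / Compound: single concentration per compound, delivered by pin transfer / Buffer or medium: DMEM plus 5-aza-dC sensitizer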
SIRT5 block: sirtuin-5 (human) deacylase inhibition; Q9NXA8; AID 652115; 330,000 compounds, 1.1% hits; Purified SirT5, succinyl-peptide AMC, trypsin-coupled fluorescence; inhibition, % at 15 µM; in the data active means inhibition above about 15%; inconclusive means no clear call, values can overlap the other calls
Target sequence (Q9NXA8 whole entry, looked up): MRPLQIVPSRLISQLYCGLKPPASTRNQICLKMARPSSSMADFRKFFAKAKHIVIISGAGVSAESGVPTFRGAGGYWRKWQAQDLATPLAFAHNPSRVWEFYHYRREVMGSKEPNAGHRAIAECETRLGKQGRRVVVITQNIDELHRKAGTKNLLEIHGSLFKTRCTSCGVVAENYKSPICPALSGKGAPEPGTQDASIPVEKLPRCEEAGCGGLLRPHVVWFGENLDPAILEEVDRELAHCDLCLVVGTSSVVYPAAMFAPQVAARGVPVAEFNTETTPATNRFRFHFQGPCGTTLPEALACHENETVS
DENV2 CPE rescue: protects cells from dengue virus 2 cytopathic effect | DENV2-infected cells, cytopathic effect rescue, plate reader | CPE inhibition, % at 9.99 µM | 350,000 compounds, 1.7% hits; in the data active means CPE inhibition above about 20%, passing the limit was not always enough; inconclusive means no clear call, values can overlap the other calls; tested in BHK-21 cells
Large screens that a line does not name were inactive.

C[C@H]1CN([C@@H](C)CO)C(=O)c2cccc(NC(=O)C3CC3)c2O[C@@H]1CN(C)C(=O)Nc1ccc(F)cc1	none (no result: FN deposit inh)
Cc1cc(=O)[nH]c2c1c(C)nn2-c1ccccc1	none (no result: FGF22 binding, Xi reactivation, SIRT5 block, DENV2 CPE rescue)
COc1cccc(Cn2cnc(-c3ccccc3OC)c2C2CC2)c1	FGF22 binding 43 (no result: ARNT TACC3 PPI, SIRT5 block)
CCN(CC(=O)Nc1ccccc1C(F)(F)F)C(=O)c1ccc2c(c1)NC(=O)C(C)S2 (stereo not given)	DENV2 CPE rescue inconclusive (no result: ARNT TACC3 PPI, SIRT5 block)
C[C@H](CO)N1C[C@H](C)[C@@H](CN(C)C(=O)Nc2cccc3ccccc23)Oc2ccc(NC(=O)CCC(F)(F)F)cc2CC1=O	none
N#C[C@@H]1[C@@H](c2ccc(C#Cc3ccccc3F)cc2)[C@@H](CO)N1C(=O)C1CCC1	DENV2 CPE rescue 51.2
Cn1nnnc1Sc1ccc([N+](=O)[O-])cc1Cl	SIRT5 block 17.0 (no result: FN deposit inh, DENV2 CPE rescue)
COc1ccc(CCNC(=O)/C=C\c2ccccc2)cc1OC	none
O=C(C[C@H]1C[C@@H]2c3cc(NC(=O)C4CCC4)ccc3O[C@@H]2[C@H](CO)O1)NCc1ccccc1	DENV2 CPE rescue 23
COc1ccc(/C=C/C(=O)Nc2cccc(S(=O)(=O)N3CCOCC3)c2)cc1OC	none
CCOC(=O)C1(Cc2ccccc2C)CCCN(C(=O)c2cc(CC)nn2C)C1 (stereo not given)	FGF22 binding 43
CSc1ncccc1C(=O)NCCc1ccccc1	FGF22 binding 43
N#C[C@@H]1[C@@H](c2ccc(C#Cc3ccccc3F)cc2)[C@@H](CO)N1C(=O)C1CCCC1	none (no result: FGF22 binding, ARNT TACC3 PPI, SIRT5 block, DENV2 CPE rescue)
COc1ccccc1S(=O)(=O)N1CC[C@@H]2[C@H](CO)N(C)c3ccc(C#Cc4cccc(F)c4)cc3[C@@H]21	none (no result: SIRT5 block)
CC(C)N1CCc2c(sc(NC(=O)c3ccc4ccccc4c3)c2C(N)=O)C1	Xi reactivation 99 (no result: FN deposit inh)
C[C@@H]1CN([C@@H](C)CO)C(=O)c2cccc(NC(=O)c3ccncc3)c2O[C@H]1CN(C)Cc1ccc(Cl)c(Cl)c1	none (no result: FN deposit inh, Xi reactivation)
Cc1cc(C)n(-c2cccc(CN(C)Cc3nc(-c4cnccn4)no3)c2)n1	FGF22 binding 44
CCS(=O)(=O)N1CCCCN2[C@@H](CO)[C@@H](c3ccc(-c4ccc(C#N)cc4)cc3)[C@@H]2C1	DENV2 CPE rescue 45.4 (no result: FN deposit inh)
COc1ccc(S(=O)(=O)N2CCCC2CNC(=O)C(=O)NCc2ccc3c(c2)OCO3)cc1 (stereo not given)	none
O=C(NCCN1CCC(n2c(=O)[nH]c3ccccc32)CC1)c1ccccc1	DENV2 CPE rescue 20.2 (no result: ARNT TACC3 PPI, FN deposit inh)
COC(=O)c1ccc(C(c2c(C)[nH][nH]c2=O)c2c(C)[nH][nH]c2=O)cc1	none
Cc1noc(C)c1S(=O)(=O)Nc1ccc2c(c1)C(=O)N([C@@H](C)CO)C[C@@H](C)[C@H](CN(C)Cc1ccc(C(=O)O)cc1)OCCCC[C@H](C)O2	DENV2 CPE rescue 24
CC(=O)OCC(=O)Nc1ccc(Br)c(C)c1	FGF22 binding 43 (no result: ARNT TACC3 PPI)
COc1cc(/C=N/Nc2nc(=O)[nH]nc2C)cc([N+](=O)[O-])c1O	ARNT TACC3 PPI 75.7 (no result: SIRT5 block)
COCC#Cc1cnc2c(c1)C(=O)N([C@H](C)CO)C[C@H](C)[C@@H](CN(C)C(=O)c1cccnc1)O2	none
C[C@H]1CN([C@@H](C)CO)C(=O)Cc2cc(NC(=O)CCC(F)(F)F)ccc2O[C@H]1CN(C)Cc1ccc(-c2ccccc2)cc1	DENV2 CPE rescue 57 (no result: SIRT5 block)
C[C@H]1CN([C@@H](C)CO)S(=O)(=O)c2ccc(C3=CCCCC3)cc2O[C@@H]1CN(C)Cc1cccnc1	none
Cc1onc(-c2c(F)cccc2Cl)c1C(=O)Nc1ccccc1N1CCOCC1	none
C[C@H]1CN([C@@H](C)CO)C(=O)c2cc(NC(=O)Cn3cnnn3)ccc2O[C@@H]1CN(C)Cc1ccc(-c2ccccc2)cc1	none (no result: FN deposit inh)
O=C(NCc1ccc2c(c1)OCO2)C(=O)NCC1OCCCN1S(=O)(=O)c1ccccc1 (stereo not given)	DENV2 CPE rescue 40.7 (no result: ARNT TACC3 PPI)
S=C1N(c2ccccc2)C(c2ccc(Br)cc2)N2CCCN12 (stereo not given)	DENV2 CPE rescue 42
COc1ccc(S(=O)(=O)Nc2ccc3c(c2)C(=O)N([C@H](C)CO)C[C@@H](C)[C@H](CN(C)C(=O)NC(C)C)O3)cc1	none (no result: FGF22 binding, ARNT TACC3 PPI, FN deposit inh, SIRT5 block, DENV2 CPE rescue)
CCn1ncc(Br)c1C(=O)Nc1ccccc1OC	FGF22 binding 44
C[C@@H]1CN([C@@H](C)CO)C(=O)Cc2cc(NC(=O)Cn3cnnn3)ccc2O[C@@H]1CN(C)C(=O)Nc1ccc2c(c1)OCO2	DENV2 CPE rescue 23 (no result: FN deposit inh)
O=C(O)[C@H]1CCCC[C@H]1C(=O)Nc1ccc(S(=O)(=O)N2CCCCC2)cc1	none
C/C=C/c1ccc([C@@H]2[C@@H](CN(C(=O)COC)C(C)C)N(C(C)=O)[C@H]2CO)cc1	SIRT5 block 17
OC[C@@H]1[C@@H](c2ccc(-c3cccc(F)c3)cc2)[C@@H]2CN(CCC(F)(F)F)CCCCN12	none (no result: FN deposit inh)
Cc1noc(C)c1S(=O)(=O)Nc1ccc2c(c1)C(=O)N([C@@H](C)CO)C[C@H](C)[C@@H](CN(C)Cc1ccc(C(F)(F)F)cc1)OCCCC[C@@H](C)O2	SIRT5 block 25 (no result: FN deposit inh)
O=C(NNCc1ccc(O)cc1)c1ccccc1Cl	DENV2 CPE rescue 74.9
COc1ccc(S(=O)(=O)NC2CC3CCC2C3)cc1 (stereo not given)	none
C=C1C[C@H](O[C@@H]2O[C@H](CO)[C@@H](O)[C@H](O)[C@H]2O)[C@@H]2[C@H](OC(=O)[C@H]2C)[C@H]2[C@H](C)[C@H](O)C[C@@H]12	DENV2 CPE rescue 55 (no result: SIRT5 block)
O=C(O)CC1S/C(=N/N=C/C2CC=CCC2)NC1=O (stereo not given)	SIRT5 block 112 (no result: FN deposit inh)
C[C@@H]1CN([C@@H](C)CO)C(=O)c2cccc(NC(=O)c3nc4ccccc4s3)c2O[C@@H]1CN(C)C(=O)Nc1ccc(F)cc1	none
COc1ccc2c3c([nH]c2c1)[C@@H](CO)N(C(=O)NC(C)C)CC31CCN(C(=O)NC(C)C)CC1	none (no result: ARNT TACC3 PPI, FN deposit inh)
CO[C@H]1CN(C)C(=O)c2cc(NC(=O)Cc3ccccc3)ccc2OC[C@H](C)N(C(C)=O)C[C@H]1C	DENV2 CPE rescue inconclusive
O=C(Nc1cc(F)ccc1F)N1CC(=O)N2[C@H](C1)[C@H](c1ccc(C#CC3CCCC3)cc1)[C@@H]2CO	none (no result: ARNT TACC3 PPI, FN deposit inh, Xi reactivation)
O=C(CN1CCN(Cc2ccccc2)CC1)Nc1cccc(S(=O)(=O)N2CCCCCC2)c1	FGF22 binding 43 (no result: ARNT TACC3 PPI)
COCCNC(=O)C1CCCN(C(=O)c2cc(C)nn2C(C)(C)C)CC1 (stereo not given)	DENV2 CPE rescue 21 (no result: ARNT TACC3 PPI, SIRT5 block)
COc1cc2oc(=O)cc(C)c2c(OC)c1OC	FGF22 binding 43 (no result: ARNT TACC3 PPI)
